In ChEMBL document CHEMBL3585255, “The Cephalostatins. 24. Isolation, Structure, and Cancer Cell Growth Inhibition of Cephalostatin 20” (2015):

Legend:
Type in all cases: functional
[1] = Cytotoxicity against human BxPC3 cells after 48 hrs by sulforhodamine B assay; conditions: BXPC-3, 48 h
Outline: (§1)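 Cells in RPMI1640 with 5% fetal bovine serum were plated in 96-well plates and incubated 24 h before serial dilutions of compound were added. After 48 h exposure, cells were fixed with trichloroacetic acid and stained with sulforhodamine B, and optical density was read on a plate reader. GI50, the concentration giving 50% reduction in net protein increase, was calculated from the OD data.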

DU-145 = test: Cytotoxicity against human DU145 cells after 48 hrs by sulforhodamine B assay; conditions: DU-145, 48 h; outline: as §1
NCI-H460 = test: Cytotoxicity against human NCI-H460 cells after 48 hrs by sulforhodamine B assay; conditions: NCI-H460, 48 h; outline: as §1
SF-268 = test: Cytotoxicity against human SF268 cells after 48 hrs by sulforhodamine B assay; conditions: SF-268, 48 h; outline: as §1
MCF7 = test: Cytotoxicity against human MCF7 cells after 48 hrs by sulforhodamine B assay; conditions: MCF7, 48 h; outline: as §1
[2] = Cytotoxicity against human KM20L2 cells after 48 hrs by sulforhodamine B assay; conditions: KM-20L2, 48 h; outline: as §1

Row | SMILES | GI50 [1] | GI50 (DU-145) | GI50 (NCI-H460) | GI50 (SF-268) | GI50 (MCF7) | GI50 [2]
1 | C[C@@H]1[C@]2(O[C@H]3C=C4[C@@H]5CC[C@H]6Cc7nc8c(nc7C[C@]6(C)[C@H]5C[C@@H](O)[C@]4(C)[C@]31O)C[C@@H]1CC[C@H]3C4=CC[C@@H]5[C@H](C)[C@@](O)([C@H](O)CC(C)(C)O)OC[C@]45C(=O)C[C@]3(O)[C@@]1(C)C8)O[C@](C)(CO)C[C@H]2O | 16 nM | 210 nM | 6 nM | 36 nM | 22 nM | 7.2 nM
2 | C[C@@H]1[C@]2(O[C@H]3C=C4[C@@H]5CC[C@H]6Cc7nc8c(nc7C[C@]6(C)[C@H]5C[C@@H](O)[C@]4(C)[C@]31O)C[C@@H]1CC[C@H]3C4=CC[C@@H]5[C@H](C)[C@@]6(OC[C@]45C(=O)C[C@@H]3[C@@]1(C)C8)OC(C)(C)C[C@H]6O)O[C@](C)(CO)C[C@H]2O [CEPHALOSTATIN 1] | 0.044 nM | 0.11 nM | 0.044 nM | 1.6 nM | 0.099 nM | 0.066 nM
3 | C[C@@H]1[C@]2(O[C@H]3C=C4[C@@H]5CC[C@H]6Cc7nc8c(nc7C[C@]6(C)[C@H]5C[C@@H](O)[C@]4(C)[C@]31O)C[C@@H]1CC[C@H]3C4=CC[C@@H]5[C@H](C)[C@@]6(OC[C@]45C(=O)C[C@]3(O)[C@@]1(C)C8)OC(C)(C)C[C@H]6O)O[C@](C)(CO)C[C@H]2O [CEPHALOSTATIN 2] | 0.022 nM | 0.11 nM | 0.0056 nM | 0.12 nM | 0.022 nM | 0.006 nM
4 | C[C@@H]1[C@]2(O[C@H]3C=C4[C@@H]5CC[C@H]6Cc7nc8c(nc7C[C@]6(C)[C@H]5C[C@@H](O)[C@]4(C)[C@]31O)C[C@@H]1CC[C@H]3C4=CC[C@@H]5[C@H](C)[C@@]6(OC[C@]45C(=O)C[C@]3(O)[C@@]1(C)C8)OC(C)(C)[C@@H](C)[C@H]6O)O[C@](C)(CO)C[C@H]2O [CEPHALOSTATIN 3] | 0.043 nM | 0.16 nM | 0.043 nM | 0.58 nM | 0.032 nM | 0.096 nM
5 | C[C@@H]1[C@]2(O[C@H]3C=C4[C@@H]5CC[C@H]6Cc7nc8c(nc7C[C@]6(C)[C@H]5C[C@@H](O)[C@]4(C)[C@]31O)C[C@@H]1CC[C@H]3[C@@]45O[C@@H]4C[C@@H]4[C@H](C)[C@@]6(OC[C@@]45C(=O)C[C@]3(O)[C@@]1(C)C8)OC(C)(C)C[C@H]6O)O[C@](C)(CO)C[C@H]2O [CEPHALOSTATIN 4] | 36 nM | 31 nM | 44 nM | 21 nM | 43 nM | 39 nM
6 | C[C@H]1[C@@H](O)C2(Oc3cc4c(c5c3[C@H](C[C@H]5O)[C@@H]2C)CC[C@H]2Cc3nc5c(nc3C[C@]42C)C[C@@H]2CC[C@H]3C4=C[C@@H]6O[C@@]7(C[C@]6(O)[C@@]4(C)[C@H](O)C[C@@H]3[C@@]2(C)C5)O[C@](C)(CO)C[C@H]7O)OC1(C)C (stereo partly drawn) [CEPHALOSTATIN 5] | 330 nM | 120 nM | 150 nM | 440 nM | 340 nM | 100 nM
7 | C[C@H]1[C@H]2C[C@@H](O)c3c4c(cc(c32)OC12OC(C)(C)C[C@H]2O)[C@@]1(C)Cc2nc3c(nc2C[C@@H]1CC4)C[C@@]1(C)[C@@H](CC[C@H]2C4=C[C@@H]5O[C@@]6(C[C@]5(O)[C@@]4(C)[C@H](O)C[C@@H]21)O[C@](C)(CO)C[C@H]6O)C3 (stereo partly drawn) [CEPHALOSTATIN 6] | 380 nM | > 1100 nM | 320 nM | 610 nM | 550 nM | 390 nM
8 | C[C@@H]1[C@]2(O[C@H]3C=C4[C@@H]5CC[C@H]6Cc7nc8c(nc7C[C@]6(C)[C@H]5C[C@@H](O)[C@]4(C)[C@]31O)C[C@@H]1CC[C@H]3C4=C[C@@H]5O[C@]6(CC[C@](C)(O)CO6)C[C@]5(O)[C@@]4(C)[C@H](O)C[C@@H]3[C@@]1(C)C8)O[C@](C)(CO)C[C@H]2O [CEPHALOSTATIN 7] | 5 nM | 470 nM | 8.2 nM | 110 nM | 50 nM | 48 nM
9 | C[C@@H]1C[C@]2(O[C@H]3C=C4[C@@H]5CC[C@H]6Cc7nc8c(nc7C[C@]6(C)[C@H]5C[C@@H](O)[C@]4(CO)[C@H]3[C@@H]2C)C[C@@H]2CC[C@H]3C4=C[C@@H]5O[C@]6(O[C@](C)(CO)C[C@H]6O)[C@@H](C)[C@]5(O)[C@@]4(C)[C@H](O)C[C@@H]3[C@@]2(C)C8)OC1(C)C [CEPHALOSTATIN 8] | 26 nM | > 1100 nM | 15 nM | 150 nM | 26 nM | 47 nM
10 | C[C@@H]1[C@H]2CC=C3[C@@H]4CC[C@H]5Cc6nc7c(nc6C[C@]5(C)[C@H]4CC(=O)[C@@]32COC1(O)[C@H](O)CC(C)(C)O)C[C@@H]1CC[C@H]2C3=C[C@@H]4O[C@]5(O[C@](C)(CO)C[C@H]5O)[C@@H](C)[C@]4(O)[C@@]3(C)[C@H](O)C[C@@H]2[C@@]1(C)C7 (stereo partly drawn) [CEPHALOSTATIN 9] | 14 nM | > 1100 nM | 39 nM | 150 nM | 110 nM | 58 nM
11 | CO[C@H]1c2nc3c(nc2C[C@@H]2CC[C@H]4C5=C[C@@H]6O[C@]7(O[C@](C)(CO)C[C@H]7O)[C@@H](C)[C@]6(O)[C@@]5(C)[C@H](O)C[C@@H]4[C@]21C)C[C@@]1(C)[C@@H](CC[C@H]2C4=CC[C@@H]5[C@H](C)[C@@]6(OC[C@]45C(=O)C[C@@]21O)OC(C)(C)C[C@H]6O)C3 [CEPHALOSTATIN 10] | 1.3 nM | 8.5 nM | 0.6 nM | 3.7 nM | 1.4 nM | 0.7 nM
12 | CO[C@H]1c2nc3c(nc2C[C@@H]2CC[C@H]4C5=CC[C@@H]6[C@@H](C)[C@]7(OC[C@]56C(=O)C[C@@H]4[C@]21C)OC(C)(C)C[C@H]7O)C[C@@]1(C)[C@@H](CC[C@H]2C4=C[C@@H]5O[C@]6(O[C@](C)(CO)C[C@H]6O)[C@@H](C)[C@]5(O)[C@@]4(C)[C@H](O)C[C@@H]21)C3 [CEPHALOSTATIN 11] | 4.9 nM | 23 nM | 5.4 nM | 27 nM | 4.1 nM | 6.3 nM
13 | C[C@@H]1[C@]2(O[C@H]3C=C4[C@@H]5CC[C@H]6Cc7nc8c(nc7C[C@]6(C)[C@H]5C[C@@H](O)[C@]4(C)[C@]31O)C[C@@H]1CC[C@H]3C4=C[C@@H]5O[C@]6(O[C@](C)(CO)C[C@H]6O)[C@@H](C)[C@]5(O)[C@@]4(C)[C@H](O)C[C@@H]3[C@@]1(C)C8)O[C@](C)(CO)C[C@H]2O [CEPHALOSTATIN 12] | 31 nM | 440 nM | 37 nM | 150 nM | 33 nM | 38 nM
14 | C[C@@H]1[C@]2(O[C@H]3C=C4[C@@H]5CC[C@H]6Cc7nc8c(nc7C[C@]6(C)[C@H]5C[C@@H](O)[C@]4(C)[C@]31O)C[C@@H]1CC[C@H]3C4=C[C@@H]5O[C@]6(O[C@](C)(CO)C[C@H]6O)[C@@H](C)[C@]5(O)[C@@]4(C)[C@H](O)C[C@@H]3[C@@]1(C)[C@H]8O)O[C@](C)(CO)C[C@H]2O [CEPHALOSTATIN 13] | 310 nM | 1100 nM | 370 nM | 340 nM | 290 nM | 470 nM
15 | C[C@@H]1[C@H]2C[C@@H]3O[C@@]34[C@]3(O)CC[C@H]5Cc6nc7c(nc6C[C@]5(C)C3=CC(=O)[C@]24CO[C@]12OC(C)(C)C[C@H]2O)C[C@@H]1CC[C@H]2C3=C[C@@H]4O[C@]5(O[C@](C)(CO)C[C@H]5O)[C@@H](C)[C@]4(O)[C@@]3(C)[C@H](O)C[C@@H]2[C@@]1(C)C7 [CEPHALOSTATIN 14] | 35 nM | 130 nM | 32 nM | 80 nM | 28 nM | 35 nM
16 | C[C@@H]1[C@H]2C[C@@H]3O[C@@]34[C@]3(O)CC[C@H]5Cc6nc7c(nc6C[C@]5(C)C3=CC(=O)[C@]24CO[C@]12OC(C)(C)[C@@H](C)[C@H]2O)C[C@@H]1CC[C@H]2C3=C[C@@H]4O[C@]5(O[C@](C)(CO)C[C@H]5O)[C@@H](C)[C@]4(O)[C@@]3(C)[C@H](O)C[C@@H]2[C@@]1(C)C7 [CEPHALOSTATIN 15] | 50 nM | 140 nM | 68 nM | 63 nM | 45 nM | 63 nM
17 | C[C@@H]1[C@H]2CC=C3[C@@H]4CC[C@H]5Cc6nc7c(nc6C[C@]5(C)[C@@]4(O)CC(=O)[C@@]32CO[C@]12OC(C)(C)C[C@H]2O)C[C@@H]1CC[C@H]2C3=C[C@@H]4O[C@@]5(CC[C@](C)(O)CO5)[C@@H](C)[C@]4(O)[C@@]3(C)[C@H](O)C[C@@H]2[C@@]1(C)C7 [CEPHALOSTATIN 16] | 0.44 nM | 12 nM | 0.64 nM | 5.2 nM | 1.1 nM | 0.6 nM
18 | C[C@@H]1[C@H]2CC=C3[C@H]4CC[C@H]5Cc6nc7c(nc6C[C@]5(C)[C@@]4(O)CC(=O)[C@@]32CO[C@]12OC(C)(C)C[C@H]2O)C[C@@H]1CC[C@H]2C3=C[C@@H]4O[C@]5(O[C@](C)(CO)C[C@H]5O)[C@@H](C)[C@]4(O)[C@@]3(C)[C@H](O)C[C@@H]2[C@@]1(C)C7 [CEPHALOSTATIN 17] | 0.36 nM | 3.3 nM | 0.46 nM | 2.7 nM | 0.43 nM | 0.58 nM
